PAX8 reporter: PAX8 transcriptional activity inhibition | RMG-I TPO-luciferase reporter, SteadyGlo, 24 h | inhibition, % at 12.6 µM | 1.2% of 360,000 active | AID 652154;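 active means mean replicate inhibition at least 60% with every replicate also reaching 60%; inconclusive means only one of the two criteria is met; inactive means mean below 60% and not all replicates reaching 60%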;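 further: luciferase light reporting Pax8 driven TPO promoter activity; plate controls were median of neutral control wells for no effect and mitoxantrone controls for full effect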
EWS-Fli inh: blocks EWS/Fli oncoprotein-driven transcription. A673 NR0B1-luciferase reporter, viability-normalised. inhibition, % at 12.6 µM. 0.67% of 350,000 active. AID 651661;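 active means mean inhibition of at least 50% after viability correction, with every replicate also passing that limit; inconclusive means mean reaches 50% but only one of two replicates passes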;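 further: firefly luciferase signal divided by Alamar Blue viability fluorescence both relative to DMSO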
N-glyco inh: N-linked glycosylation inhibition; 0.23% of 360,000 active; reporter increase, % at 12.5 µM; D54 ERlucT glycosylation luciferase reporter, 24 h; percent of 100 nM tunicamycin response;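 active means mean luciferase reporter signal, scaled so untreated is 0 and the glycosylation-blocking control 100, at or above a set limit in every replicate; inconclusive means mean reaches the limit but not every replicate does; inactive means mean below the limit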;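 further: luciferase carries N-glycosylation sites so blocking glycosylation raises the light; 0% = median of neutral control wells and 100% = median of 100 nM tunicamycin wells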
FN deposition inh: fibronectin deposition inhibition | 0.086% of 350,000 active | inhibition, % at 12.6 µM | AH1F fibroblasts, Alexa488-fibronectin deposition fluorescence, overnight;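 active means mean inhibition across replicates of 30% or more, regardless of how many single replicates reach that level; inconclusive means mean under 30% yet at least half of replicates reach 30%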;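 further: positive control wells lacked labelled fibronectin entirely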
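Material: AH1F fibroblast monolayer depositing Alexa488-labelled fibronectin into matrix / Amount: 10000 AH1F cells per well / Signal: fluorescence 485/525 nm / Medium: DMEM, 2% serum / Compound: single dose, pinned / Incubation: 1 h cell adhesion before compound, then overnight fibronectin incubation / Reagent: Alexa488-FN, 24 nM final / Read-out: inhibition of fibronectin deposition signal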
Env fusion inh: HIV envelope-mediated fusion inhibition. HeLa-JRFL Env/CEM21 cell fusion, luciferase. inhibition, % at 12.3 µM. 1.1% of 360,000 active;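 active means mean replicate inhibition score of at least 50 and every replicate individually at or above 50; inconclusive means only one of the two criteria met; inactive means mean below 50 and not all replicates reaching 50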;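 further: 0% = plate neutral controls and 100% = maraviroc near 300 nM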
AF4-AF9 inh: blocks AF4 peptide binding to human AF9; P42568; AID 651704; AlphaScreen, biotin-AF4 peptide binding to FLAG-AF9; 0.47% of 350,000 active; inhibition, % at 10 µM;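 active means every replicate reaching a set inhibition limit, whatever the replicate mean, cut at about 25% in these data; inconclusive means mean inhibition reaches that limit but some replicates miss it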;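 further: 0% = plate neutral control median and 100% = total signal loss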
Target sequence (P42568 whole entry, looked up): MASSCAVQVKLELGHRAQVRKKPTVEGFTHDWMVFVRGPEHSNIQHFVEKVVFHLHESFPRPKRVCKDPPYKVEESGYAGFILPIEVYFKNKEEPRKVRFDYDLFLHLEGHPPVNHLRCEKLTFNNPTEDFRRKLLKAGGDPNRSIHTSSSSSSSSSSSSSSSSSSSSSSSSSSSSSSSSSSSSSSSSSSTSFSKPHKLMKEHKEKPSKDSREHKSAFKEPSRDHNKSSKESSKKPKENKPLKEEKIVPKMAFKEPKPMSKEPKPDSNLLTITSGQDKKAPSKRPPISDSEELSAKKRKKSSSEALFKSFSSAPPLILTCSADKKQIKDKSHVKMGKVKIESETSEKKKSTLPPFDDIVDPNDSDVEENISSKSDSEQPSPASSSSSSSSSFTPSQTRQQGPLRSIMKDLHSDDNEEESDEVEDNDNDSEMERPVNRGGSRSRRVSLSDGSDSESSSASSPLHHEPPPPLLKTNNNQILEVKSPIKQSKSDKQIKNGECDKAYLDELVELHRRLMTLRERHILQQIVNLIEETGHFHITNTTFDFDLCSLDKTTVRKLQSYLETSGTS
An asterisk follows results filed as active; ? = inconclusive; / = no result shown; ! = not confirmed by another sample; [ ] = remark or other dose. The list is not random: actives were taken first. Their share in the collection is about 2.5%.

SMILES	PAX8 reporter	EWS-Fli inh	N-glyco inh	FN deposition inh	Env fusion inh	AF4-AF9 inh
C[C@@H]1CCCCO[C@H](CN(C)Cc2ccc(C(F)(F)F)cc2)[C@@H](C)CN([C@H](C)CO)C(=O)c2cc(NC(=O)Cc3ccccc3)ccc2O1	-8	-25	/	/	12[16.7 µM]	/
O=C(C[C@H]1C[C@H]2c3cc(NC(=O)C4CCC4)ccc3O[C@H]2[C@H](CO)O1)NCc1ccccc1	1	-8	/	-5	27[16.7 µM]	-1
CCCCn1c(N)c(N(CCOC)C(=O)COC(=O)c2cc(CCC)c(C)s2)c(=O)[nH]c1=O	19	13	-1	1	30	41*
C[C@@H]1CCCCO[C@@H](CN(C)CC2CCCCC2)[C@@H](C)CN([C@@H](C)CO)C(=O)c2cc(N(C)C)ccc2O1	-10	-1	/	/	-12[16.7 µM]	20
CC(C)CN(C(=O)COC(=O)c1ccc([N+](=O)[O-])s1)c1c(N)n(Cc2ccccc2)c(=O)[nH]c1=O	-2	-3	10	-12	-4	2
C=CCn1c(SCc2cc(C(C)=O)ccc2OCC)nc2ccccc2c1=O	30	54*	13	23	/	9
COc1cc2c(cc1OC)C(c1cc3cc(C)ccc3[nH]c1=O)N(C(=O)c1ccco1)CC2 (stereo not drawn)	3	16	2	7	-23	5
N#C/C(=C\c1ccc(N2CCCCC2)o1)C(N)=O	-26	-13	1	3	57*	-2
CC(=NNC(=S)Nc1cccc(C)c1)c1ccccn1	78*	22	-8	17	-29	4
O=C1c2cccc3c([N+](=O)[O-])ccc(c23)C(=O)N1CCc1ccccn1	13	20	21	5	-27	-2
Cc1ccc2[nH]c3c(N4CCN(Cc5ccccc5)CC4)ncnc3c2c1	/	/	-5	/	97*	/
Cc1ccc(Cn2nnnc2CN2CCC(c3nc4ccc(Cl)cc4[nH]3)CC2)cc1	/	/	-1	-3	75*	/
O=C(NC[C@H]1CC[C@H]2[C@H](CN2Cc2ccccc2F)O1)C1CCCCC1	/	-3	/	/	/	-3
Cc1ccc(N=Nc2ccc3ccccc3c2O)cc1	-26	55*	-20	1	-56	11
COc1ccc(CN(C)C[C@H]2OCCCC[C@H](C)Oc3ccc(NC(=O)Nc4ccc(C(F)(F)F)cc4)cc3C(=O)N([C@H](C)CO)C[C@@H]2C)cc1	83*	71*	/	/	?	4
CC[C@@]12C(=O)N(c3cccc(Br)c3)C(=O)N1[C@H](c1ccc(OC)cc1)[C@@H]1C(=O)N(C(C)(C)C)C(=O)[C@@H]12	17	4	1	-2	96*	2
O=C(C[C@H]1C=C[C@@H](NC(=O)Nc2cc(F)ccc2F)[C@@H](CO)O1)Nc1ccc(-c2ccccc2)cc1	-4	8	/	1	/	-14
CC(C)(CNC(=O)c1cccc(S(=O)(=O)N2CCCCC2)c1)N1CCOCC1	8	6	1	-5	63*	-2
c1ccc(-c2csc3ncnc(NCCCN4CCOCC4)c23)cc1	/	/	-2	/	/	/
Oc1c(I)cc(I)c2cccnc12	100*	52*	-4	4	37	-3
C[C@H]1CCCCO[C@H](CN(C)Cc2ccc(Cl)c(Cl)c2)[C@@H](C)CN([C@@H](C)CO)C(=O)c2cc(NC(=O)CCC(F)(F)F)ccc2O1	41	-4	/	/	79*[16.7 µM]	-9
COc1ccc(NC(=O)Nc2ccc3c(c2)C(=O)N([C@H](C)CO)C[C@@H](C)[C@@H](CN(C)CC2CCCCC2)OCCCC[C@@H](C)O3)cc1	-1	19	/	/	-2[16.7 µM]	-5
O=C(C[C@@H]1C[C@H]2c3cc(NC(=O)CC4CC4)ccc3O[C@H]2[C@H](CO)O1)NCc1cccnc1	/	-3	/	0	/	-5
CC=Cc1ccc2n(c1=O)C[C@H]1[C@H](CO)[C@@H](C(=O)NC3CCC3)N(CCC(F)(F)F)[C@@H]21 (mixture of isomers)	/	-19	/	/	/	-1
O=C1COc2ccc(-c3csc(=Nc4ccc(OC(F)F)cc4)n3CC3CCCO3)cc2N1 (stereo not drawn)	17	/	-4	/	92*	/
SMILES	PAX8 reporter	EWS-Fli inh	N-glyco inh	FN deposition inh	Env fusion inh	AF4-AF9 inh
CCOC(=O)c1c(SCCN2CCCCC2)n(-c2ccccc2)c(=S)n(-c2ccccc2)c1=O	-14	79*	4	-7	26	0
COc1cccc(C#Cc2ccc3c(c2)O[C@@H](CN(C)C(=O)c2ccccn2)[C@H](C)CN([C@@H](C)CO)S3(=O)=O)c1	73*	22	/	/	-7[16.7 µM]	0
CCS(=O)(=O)c1ccc(N=Nc2ccc(O)c3ncccc23)c(OC)c1	97*	11	-17	8	66*	?
CCCN1[C@H](C(=O)Nc2nccs2)[C@@H](CO)[C@@H]2Cn3c(ccc(-c4ccccc4OC)c3=O)[C@@H]21	25	7	/	/	14[16.7 µM]	2
C[C@H](CO)N1C[C@H](C)[C@H](CN(C)Cc2ccccc2)OCCCC[C@H](C)Oc2ccc(NS(=O)(=O)c3ccc(F)cc3)cc2C1=O	7	-4	/	-7	-19[16.7 µM]	37*
CCOC(=O)c1sc(N(Cc2ccccc2)C(=O)COC(=O)c2ccccc2O)nc1C	-37	-8	6	-2	16	-3
COc1cc2c(cc1OC)C(c1ccccc1)N(C(=O)c1ccco1)CC2 (stereo not drawn)	-4	6	34*	16	9	11
COc1ccc(-c2cc(C(=O)Nc3cccc(O)c3)no2)cc1	-16	69*	-18	3	-68	-3
COc1ccccc1C(=O)Nc1nc(-c2ccc(S(=O)(=O)N3CCOCC3)cc2)cs1	/	/	-14	/	96*	/
CCCCOc1ccc(C(=O)NCCc2ccccc2)cc1	-114	-17	-5	-1	-64	-1
C[C@H]1CN(C)C(=O)c2ccccc2O[C@H]1CN(C)S(C)(=O)=O	/	/	/	-4	/	/
C[C@H]1CCCCO[C@H](CN(C)Cc2ccc(Cl)c(Cl)c2)[C@@H](C)CN([C@@H](C)CO)C(=O)c2cc(NS(=O)(=O)c3ccccc3)ccc2O1	5	15	/	/	/	1
C[C@@H]1CCCCO[C@@H](CN(C)C(=O)Nc2ccc3c(c2)OCO3)[C@H](C)CN([C@H](C)CO)C(=O)c2cc(NS(=O)(=O)c3cn(C)cn3)ccc2O1	/	0	/	/	27[16.7 µM]	-3
C[C@@H]1CCCCO[C@@H](CN(C)Cc2ccc3c(c2)OCO3)[C@@H](C)CN([C@@H](C)CO)C(=O)c2cc(NC(=O)Nc3cccc4ccccc34)ccc2O1	24	12	/	/	1[16.7 µM]	/
COc1ccc(NC(=O)c2ccc(Cl)c(S(=O)(=O)N3CCc4ccccc4C3)c2)cn1	28	/	-4	-12	92*	/
O=C(Nc1ccccc1)N1CCCCN2[C@@H](CO)[C@@H](c3ccc(C#Cc4ccccc4)cc3)[C@@H]2C1	107*	43	/	10	/	3
CC(=O)c1c(C)[nH]c(C(=O)Nc2nc(-c3ccc(Cl)cc3)cs2)c1C	-23	/	2	2	-9	/
C[C@@H]1CCCCO[C@@H](CN(C)Cc2ccc(C(F)(F)F)cc2)[C@@H](C)CN([C@@H](C)CO)C(=O)c2cc(NC(=O)Cc3ccccc3)ccc2O1	52	-9	/	/	35[16.7 µM]	/
Cn1cnc(S(=O)(=O)N[C@H]2CC[C@@H](CC(=O)Nc3ccccc3)O[C@@H]2CO)c1	/	-3	/	-7	-7[16.7 µM]	-3
Cc1cc(C(=O)CN2C(=O)c3ccccc3S2(=O)=O)c(C)n1CC1CCCO1 (stereo not drawn)	/	/	-18	/	115*	/
